# pIC50: −log10 of the molar value. Active and inactive are the calls of the source. No cut-off for these calls is given here.
# Key:
# [1] = molecular target: T1, Hypoxia-inducible factor 1-alpha (Homo sapiens, UniProt Q16665); assay: Inhibition of hypoxia-induced HIF1alpha transcriptional activity in human HeLa cells expressing HRE-Luc after 12 hrs by luciferase reporter gene assay; assay type: cell-based
# Target sequence in this assay (Q16665 whole entry): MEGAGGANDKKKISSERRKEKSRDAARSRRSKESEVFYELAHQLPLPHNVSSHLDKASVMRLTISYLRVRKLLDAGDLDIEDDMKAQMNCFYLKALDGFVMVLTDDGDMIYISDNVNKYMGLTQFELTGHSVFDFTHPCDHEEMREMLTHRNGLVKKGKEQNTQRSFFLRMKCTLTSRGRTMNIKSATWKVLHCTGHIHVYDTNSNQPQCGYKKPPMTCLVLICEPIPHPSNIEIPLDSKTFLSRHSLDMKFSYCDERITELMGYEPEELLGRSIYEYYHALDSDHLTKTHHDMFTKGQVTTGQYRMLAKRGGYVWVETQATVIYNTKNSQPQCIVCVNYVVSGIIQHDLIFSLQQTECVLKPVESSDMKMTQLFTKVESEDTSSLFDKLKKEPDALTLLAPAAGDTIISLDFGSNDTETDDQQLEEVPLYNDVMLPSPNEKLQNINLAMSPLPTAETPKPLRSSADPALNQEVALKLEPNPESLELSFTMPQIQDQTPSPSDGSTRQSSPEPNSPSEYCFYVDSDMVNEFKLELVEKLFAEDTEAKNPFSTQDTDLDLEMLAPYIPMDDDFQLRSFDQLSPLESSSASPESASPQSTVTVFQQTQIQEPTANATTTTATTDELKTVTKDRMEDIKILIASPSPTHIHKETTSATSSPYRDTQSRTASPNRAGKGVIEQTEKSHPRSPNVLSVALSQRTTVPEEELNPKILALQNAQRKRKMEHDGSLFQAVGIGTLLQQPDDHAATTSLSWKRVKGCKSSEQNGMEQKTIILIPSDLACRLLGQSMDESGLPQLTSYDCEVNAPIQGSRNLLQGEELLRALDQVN
# [2] = tested on: HepG2; assay: Cytotoxicity against human HepG2 cells after 72 hrs by MTT assay; assay type: functional, cell-based; details: HepG2, 72 h
# Procedure, shortened: (§1)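 Cells exposed to compound at 0.1–30 μM for 72 h; viability read by MTT assay.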
# [3] = tested on: PC-3; assay: Cytotoxicity against human PC3 cells after 72 hrs by MTT assay; assay type: functional, cell-based; details: PC-3, 72 h; procedure, shortened: as §1
# [4] = tested on: HeLa; assay: Inhibition of hypoxia-induced HIF1alpha nuclear translocation in human HeLa cells at 30 uM after 4 hrs by immunofluorescence analysis; assay type: functional, cell-based
# Procedure, shortened: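 Under 1% oxygen, HeLa cells incubated 4 h with compound. HIF-1α localization imaged by immunofluorescence with specific antibody; nuclei stained with DAPI.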
# [5] = tested on: HeLa; assay: Cytotoxicity against human HeLa cells after 72 hrs by MTT assay; assay type: functional, cell-based; procedure, shortened: as §1
# [6] = tested on: HeLa; assay: Inhibition of hypoxia-induced HIF1alpha accumulation in human HeLa cells at 30 uM after 4 hrs by Western blot analysis; assay type: functional, cell-based
# Procedure, shortened: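 HeLa cells under hypoxia (1% oxygen) treated with compound for 4 h at a range of concentrations. HIF-1α protein detected by immunoblot with specific antibody, tubulin as internal control.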
# [7] = tested on: HCT-116; assay: Cytotoxicity against human HCT116 cells after 72 hrs by MTT assay; assay type: functional, cell-based; details: HCT-116, 72 h; procedure, shortened: as §1
# [8] = tested on: HeLa; details: Homo sapiens, 1 uM
# [9] = tested on: HeLa; details: Homo sapiens, 0.001 to 1 uM
# [10] = tested on: HeLa; details: Homo sapiens, 0.1 to 10 uM
# [11] = molecular target: T1, Hypoxia-inducible factor 1-alpha; assay: Inhibition of hypoxia-induced HIF1alpha transcriptional activity in human HeLa cells expressing HRE-Luc at 30 uM after 12 hrs by luciferase reporter gene assay; assay type: cell-based
# Procedure, shortened: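 Reporter HeLa cells stably carrying HRE-firefly luciferase plus CMV-renilla luciferase, incubated 12 h with compound under 1% oxygen. Supernatant removed, then dual luciferase assay. Triplicate samples, mean ± SD.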
# Target sequence in this assay (Q16665 whole entry, looked up): as the sequence (Q16665 whole entry) above
Compound,pIC50 [1],pIC50 [2],pIC50 [3],inhibition [4],pIC50 [5],inhibition [6],pIC50 [7],inhibition [8],inhibition [9],inhibition [10],inhibition [11]
c1ccc(Nc2[nH]nc3c2Cc2ccccc2-3)cc1,< 4.52,,,,,,,,,,
COC(=O)c1ccc(O)c(NC(=O)COc2ccc(C34CC5CC(CC(C5)C3)C4)cc2)c1,4.68,< 4.52,< 4.52,Active,< 4.52,Active,< 4.52,,,,
c1ccc2c(c1)Cc1c-2n[nH]c1Nc1ccc2c(c1)OCO2,6.57,4.90,4.63,,5.24,,5.16,,,,
c1ccc2c(c1)Cc1c(Nc3ccc4c(c3)OCCO4)n[nH]c1-2,,5.43,4.60,,5.74,,5.68,inactive,inactive,inactive,
COc1cccc(Nc2n[nH]c3c2Cc2ccccc2-3)c1,5.21,5.17,< 4.52,,5.54,,5.66,,,,
c1ccc(Nc2[nH]nc3c2Cc2cc4c(cc2-3)OCO4)cc1,< 4.52,,,,,,,,,,
c1ccc2c(c1)Cc1c-2n[nH]c1Nc1ccc2c(c1)OCCO2,7.85,,,,,,,,,,
COc1ccc(Nc2n[nH]c3c2Cc2ccccc2-3)cc1OC,5.49,5.42,< 4.52,,5.74,,6.14,,,,
COc1cccc2c1Cc1c-2n[nH]c1Nc1ccccc1,< 4.52,5.28,4.66,,5.80,,5.64,,,,41%
c1ccc(Nc2n[nH]c3c2Cc2cc4c(cc2-3)OCO4)cc1,,4.95,4.65,,5.07,,5.28,,,,28%
OCc1ccc(-c2nn(Cc3ccccc3)c3ccccc23)o1,,5.66,< 4.52,,4.53,,5.66,,,,
c1ccc(Nc2n[nH]c3c2Cc2ccccc2-3)cc1,,4.62,< 4.52,,4.75,,4.76,,,,0%
COc1cccc2c1Cc1c(Nc3ccc4c(c3)OCCO4)n[nH]c1-2,7.47,5.15,5.16,,5.68,,5.23,,,,
COc1ccc2c(c1)Cc1c-2n[nH]c1Nc1ccccc1,< 4.52,> 7.00,> 7.00,,> 7.00,,> 7.00,,,,28%
COc1ccc2c(c1)-c1n[nH]c(Nc3ccccc3)c1C2,< 4.52,4.81,< 4.52,,4.87,,5.82,,,,18%
Nc1ccc(NC(=O)Nc2cccc3c2C(=O)c2c-3n[nH]c2-c2ccc3c(c2)OCO3)cc1,6.67,,,,,,,,,,
COc1cccc2c1-c1[nH]nc(Nc3ccccc3)c1C2,< 4.52,6.12,5.49,,6.24,,6.24,,,,3%
COc1cc2c(cc1OC)-c1n[nH]c(Nc3ccccc3)c1C2,< 4.52,6.62,6.14,,> 7.00,,> 7.00,,,,0%
COc1ccc(Nc2n[nH]c3c2Cc2ccccc2-3)cc1,5.85,5.04,4.54,,5.59,,5.51,,,,
